Results from ChEMBL document CHEMBL1127039, “Nonpeptide angiotensin II antagonists derived from 4H-1,2,4-triazoles and 3H-imidazo[1,2-b][1,2,4]triazoles” (J Med Chem, 1993).
pIC50: −log10 of the molar value.

target: T1, Type-1 angiotensin II receptor (Oryctolagus cuniculus, UniProt P34976); test: Displacement of [125I]-Sar1-Ile8-A II at the rabbit aorta angiotensin II receptor, type 1; assay type: tissue-based
T1 sequence (P34976 whole entry): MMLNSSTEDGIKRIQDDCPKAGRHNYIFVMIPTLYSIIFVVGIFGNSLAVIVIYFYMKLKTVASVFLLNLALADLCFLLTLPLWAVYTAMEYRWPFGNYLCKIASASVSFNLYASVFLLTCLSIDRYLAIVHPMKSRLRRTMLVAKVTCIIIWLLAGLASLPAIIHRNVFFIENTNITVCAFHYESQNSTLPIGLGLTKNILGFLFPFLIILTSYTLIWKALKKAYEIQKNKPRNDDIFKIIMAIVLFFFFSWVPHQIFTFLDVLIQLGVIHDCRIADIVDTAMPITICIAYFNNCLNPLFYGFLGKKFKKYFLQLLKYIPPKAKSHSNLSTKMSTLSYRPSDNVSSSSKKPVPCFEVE
Outline: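 Rabbit aorta membranes in 50 mM Tris-HCl pH 7.4, 5 mM MgCl2, 0.2 mg/mL bacitracin; 0.2% BSA only in original version. Nonspecific binding with 1 μM unlabeled Sar1Ile8-AII. Filtration, gamma counting. Duplicate tubes, five concentrations; IC50 from nonlinear regression of displacement curves, sometimes averaged over separate assays.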

SMILES | pIC50
CCCCc1nnc(NCc2ccc(Cl)cc2)n1Cc1ccc(-c2ccccc2-c2nn[nH]n2)cc1 | 6.85
CCCCc1nnc(SCc2ccccc2C)n1Cc1ccc(NC(=O)c2ccccc2C(=O)O)cc1 | 7.85
CCCCc1nnc(SCc2ccc(OC)cc2)n1Cc1ccc(-c2ccccc2-c2nnn[nH]2)cc1 | 7.51
CCCCc1nnc(SCc2ccc(C(=O)OC)cc2)n1Cc1ccc(-c2ccccc2-c2nn[nH]n2)cc1 | 6.92
CCCCc1nnc(SC(CC)C(=O)OC)n1Cc1ccc(NC(=O)c2ccccc2C(=O)O)cc1 (centres undefined) | 6.52
CCCCc1nnc(SCCO)n1Cc1ccc(NC(=O)c2ccccc2C(=O)O)cc1 | 6.32
CCCCc1nnc(SCC(=O)c2ccccc2)n1Cc1ccc(NC(=O)c2ccccc2C(=O)O)cc1 | 6.72
CCCCc1nnc(-c2ccccc2)n1Cc1ccc(NC(=O)c2ccccc2C(=O)O)cc1 | 6.03
CCCCc1nnc(-c2ccncc2)n1Cc1ccc(NC(=O)c2ccccc2C(=O)O)cc1 | 5.85
CCCCc1nnc(SCC(=O)NC)n1Cc1ccc(NC(=O)c2ccccc2C(=O)O)cc1 | 6.14
CCCCc1nnc(SCc2ccccc2Cl)n1Cc1ccc(NC(=O)c2ccccc2C(=O)O)cc1 | 7.52
CCCCc1nnc(SCCc2ccccc2)n1Cc1ccc(-c2ccccc2-c2nnn[nH]2)cc1 | 7.46
CCCCc1nnc(SCc2ccc(C(=O)O)cc2)n1Cc1ccc(-c2ccccc2-c2nnn[nH]2)cc1 | 7.62
CCCCc1nc(Cl)c(CO)n1Cc1ccc(-c2ccccc2C(=O)O)cc1 | 6.64
CCCCc1nnc(SCC(=O)OC)n1Cc1ccc(NC(=O)c2ccccc2C(=O)O)cc1 | 6.48
CCCCc1nnc(Sc2ccccc2)n1Cc1ccc(NC(=O)c2ccccc2C(=O)O)cc1 | 7.22
CCCc1nnc(SCc2ccccc2)n1Cc1ccc(NC(=O)c2ccccc2C(=O)O)cc1 | 6.92
CCCCc1nnc(S(C)(=O)=O)n1Cc1ccc(-c2ccccc2-c2nn[nH]n2)cc1 | 6.40
CCCCc1nnc(SCC2CCCCC2)n1Cc1ccc(-c2ccccc2-c2nn[nH]n2)cc1 | 7.44

SMILES | pIC50
CCCSc1nnc(C(F)(F)F)n1Cc1ccc(NC(=O)c2ccccc2C(=O)O)cc1 | 5.68
CCSc1nnc(-c2ccccc2)n1Cc1ccc(NC(=O)c2ccccc2C(=O)O)cc1 | 5.72
CCCSc1nnc(-c2ccccc2)n1Cc1ccc(NC(=O)c2ccccc2C(=O)O)cc1 | 5.80
CCCCc1nnc(C(=O)N(C)c2ccccc2)n1Cc1ccc(-c2ccccc2-c2nnn[nH]2)cc1 | 6.46
CCCCc1nnc(SCCc2ccccc2)n1Cc1ccc(NC(=O)c2ccccc2C(=O)O)cc1 | 7.15
CCCCc1nnc([S+]([O-])Cc2ccc([N+](=O)[O-])cc2)n1Cc1ccc(-c2ccccc2-c2nnn[nH]2)cc1 (centres undefined) | 8.05
CCCCCc1nnc(SCc2ccc(Cl)cc2)n1Cc1ccc(-c2ccccc2-c2nn[nH]n2)cc1 | 7.03
CCCCc1nnc(C(=O)NCc2ccccc2)n1Cc1ccc(-c2ccccc2-c2nnn[nH]2)cc1 | 7.24
CCCCc1nnc([S+]([O-])Cc2ccc(OC)cc2)n1Cc1ccc(-c2ccccc2-c2nnn[nH]2)cc1 (centres undefined) | 7.30
CCCCc1nnc(SC(C(=O)OC)c2ccccc2)n1Cc1ccc(NC(=O)c2ccccc2C(=O)O)cc1 (centres undefined) | 8.21
CCCCc1nnc(SCc2ccc(C(F)(F)F)cc2)n1Cc1ccc(NC(=O)c2ccccc2C(=O)O)cc1 | 7.38
CCCCc1nnc(SCc2cccc(C(=O)OC)c2)n1Cc1ccc(NC(=O)c2ccccc2C(=O)O)cc1 | 7.52
CCCCc1nnc(SCc2ccccc2[N+](=O)[O-])n1Cc1ccc(-c2ccccc2-c2nnn[nH]2)cc1 | 6.89
CCCCc1nnc(SCc2ccccc2CO)n1Cc1ccc(-c2ccccc2-c2nn[nH]n2)cc1 | 7.44
CCCCc1nn2cc(C)nc2n1Cc1ccc(-c2ccccc2-c2nnn[nH]2)cc1 | 7.26
CCCCc1nnc(SCc2cccc(C)c2)n1Cc1ccc(NC(=O)c2ccccc2C(=O)O)cc1 | 7.49
CCCCc1nnc(NCc2ccc(OC)cc2)n1Cc1ccc(-c2ccccc2-c2nnn[nH]2)cc1 | 6.11
CCCCc1nnc(OCc2ccccc2)n1Cc1ccc(-c2ccccc2-c2nn[nH]n2)cc1 | 6.43

Other lines, results leading:

pIC50 | SMILES
7.31 | CCCCc1nnc(SCc2ccc3ccccc3c2)n1Cc1ccc(NC(=O)c2ccccc2C(=O)O)cc1
5.32 | CCSc1nnc(C(F)(F)F)n1Cc1ccc(NC(=O)c2ccccc2C(=O)O)cc1
7.77 | CCCCc1nnc(SCc2ccccc2C)n1Cc1ccc(-c2ccccc2-c2nn[nH]n2)cc1
6.07 | CCCCc1nnc(S)n1Cc1ccc(-c2ccccc2C(=O)O)cc1
6.96 | CCCCc1nnc(SCc2ccccc2Cl)n1Cc1ccc(-c2ccccc2-c2nnn[nH]2)cc1
7.85 | CCCCc1nnc(SCc2ccccc2C(=O)OC)n1Cc1ccc(NC(=O)c2ccccc2C(=O)O)cc1
6.66 | CCCCc1nn2c(-c3ccccc3)cnc2n1Cc1ccc(-c2ccccc2-c2nn[nH]n2)cc1
7.02 | CCCCc1nc2ccccc2n1Cc1ccc(-c2ccccc2-c2nn[nH]n2)cc1
7.26 | CCCCc1nn2cc(CC)nc2n1Cc1ccc(-c2ccccc2-c2nn[nH]n2)cc1
8.17 | CCCCc1nnc(SCc2ccc(Cl)cc2)n1Cc1ccc(NC(=O)c2ccccc2C(=O)O)cc1
8.39 | CCCCc1nnc(SCc2ccc(OC)cc2)n1Cc1ccc(NC(=O)c2ccccc2-c2nn[nH]n2)cc1
7.55 | CCCCc1nnc([S+]([O-])Cc2ccc(OC)cc2)n1Cc1ccc(NC(=O)c2ccccc2-c2nn[nH]n2)cc1 (centres undefined)
6.42 | CCCSc1nnc(Cc2ccccc2)n1Cc1ccc(NC(=O)c2ccccc2C(=O)O)cc1
7.82 | CCCCc1nnc(SCc2cccc(C(=O)O)c2)n1Cc1ccc(NC(=O)c2ccccc2C(=O)O)cc1
6.77 | CCCCc1nn2c(-c3ccccc3)c(C)nc2n1Cc1ccc(-c2ccccc2-c2nnn[nH]2)cc1
7.00 | CCCCc1nnc(Sc2ccccc2)n1Cc1ccc(-c2ccccc2-c2nn[nH]n2)cc1
8.00 | CCCCc1nnc([S+]([O-])Cc2ccccc2C(=O)O)n1Cc1ccc(-c2ccccc2-c2nnn[nH]2)cc1 (centres undefined)
8.11 | CCCCc1nn2c(C)c(C)nc2n1Cc1ccc(-c2ccccc2-c2nn[nH]n2)cc1
7.59 | CCCCc1nnc(SCc2cccc(Cl)c2)n1Cc1ccc(NC(=O)c2ccccc2C(=O)O)cc1
6.00 | CCSc1nnc(Cc2ccccc2)n1Cc1ccc(NC(=O)c2ccccc2C(=O)O)cc1

pIC50 | SMILES
7.03 | CCCCc1nnc(SCc2cccc(OC)c2)n1Cc1ccc(-c2ccccc2-c2nn[nH]n2)cc1
7.05 | CCCCc1nnc(SCc2ccccc2C(=O)OC)n1Cc1ccc(-c2ccccc2-c2nnn[nH]2)cc1
7.68 | CCCCc1nnc(SCc2cccc(OC)c2)n1Cc1ccc(NC(=O)c2ccccc2C(=O)O)cc1
7.14 | CCCCc1nnc(SCC(C)C)n1Cc1ccc(-c2ccccc2-c2nn[nH]n2)cc1
6.49 | CCCSc1nnc(CCCc2ccccc2)n1Cc1ccc(NC(=O)c2ccccc2C(=O)O)cc1
7.20 | CCCCc1nnc(OCCc2ccccc2)n1Cc1ccc(-c2ccccc2-c2nnn[nH]2)cc1
8.85 | CCCCc1nnc(SCc2ccccc2-c2nn[nH]n2)n1Cc1ccc(-c2ccccc2-c2nn[nH]n2)cc1
5.92 | CCCSc1nnc(CSc2ccccc2)n1Cc1ccc(NC(=O)c2ccccc2C(=O)O)cc1
6.00 | CCCCc1nnc(-c2ccco2)n1Cc1ccc(NC(=O)c2ccccc2C(=O)O)cc1
7.22 | CCCCc1nnc(SCc2ccccc2C#N)n1Cc1ccc(NC(=O)c2ccccc2C(=O)O)cc1
7.01 | CCCc1nnc(SCc2ccc(Cl)cc2)n1Cc1ccc(-c2ccccc2-c2nn[nH]n2)cc1
8.12 | CCCCc1nnc(SCc2ccc(C)cc2)n1Cc1ccc(NC(=O)c2ccccc2C(=O)O)cc1
6.51 | CCCCc1nnc(SC)n1Cc1ccc(-c2ccccc2-c2nnn[nH]2)cc1
5.28 | CCSc1nnc(COC)n1Cc1ccc(NC(=O)c2ccccc2C(=O)O)cc1
7.70 | CCCCc1nnc(SC(C(=O)O)c2ccccc2)n1Cc1ccc(NC(=O)c2ccccc2C(=O)O)cc1 (centres undefined)
7.89 | CCCCc1nn2c(C)c(-c3ccccc3)nc2n1Cc1ccc(-c2ccccc2-c2nnn[nH]2)cc1
5.77 | CCCCc1nnc(-c2cccnc2)n1Cc1ccc(NC(=O)c2ccccc2C(=O)O)cc1
8.13 | CCCCc1nnc([S+]([O-])Cc2ccc(OC)cc2)n1Cc1ccc(NC(=O)c2ccccc2C(=O)O)cc1 (centres undefined)
6.38 | CCCCc1nc(Cl)c(CC(=O)OC)n1Cc1ccc(NC(=O)c2ccccc2C(=O)O)cc1

tested on: Rattus norvegicus; test: Peak inhibition of A II pressor response in conscious normotensive rats after intravenous administration of 3 mg/kg of drug (2 animals treated); assay type: functional
Outline: (§1)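 Male Sprague-Dawley rats (300–400 g) catheterized under methohexital, recovered overnight, conscious. Compound given iv (saline or NaHCO3/saline/water vehicle) or po, with food withheld for oral dosing. AII 0.1 μg/kg iv bolus given at -45, -30 and -15 min, then at 5–60 min and every 30 min afterwards. Peak percent inhibition of the AII ΔMAP response, averaged over at least two rats.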

SMILES | inhibition in vivo at 3 mg/kg
CCCCc1nnc(SCc2ccccc2C)n1Cc1ccc(NC(=O)c2ccccc2C(=O)O)cc1 | 56%
CCCCc1nnc(SCc2ccc(C)cc2)n1Cc1ccc(NC(=O)c2ccccc2C(=O)O)cc1 | 50%

tested on: Rattus norvegicus; test: Time from onset of action until significant (i.e., >= 30%) inhibition of pressor response no longer observed (1 mg/kg intravenous route).; assay type: functional
Outline: (§2)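 Same conscious-rat AII challenge protocol: AII 0.1 μg/kg iv boluses repeated after iv or po dosing, ΔMAP recorded. Duration is the time from onset until inhibition falls below 30% and stays below 30% for two further AII challenges. Averaged over at least two rats.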

SMILES | Duration
CCCCc1nnc(SCc2ccc(OC)cc2)n1Cc1ccc(NC(=O)c2ccccc2-c2nn[nH]n2)cc1 | 0.2 h
CCCCc1nnc(SCc2ccccc2-c2nn[nH]n2)n1Cc1ccc(-c2ccccc2-c2nn[nH]n2)cc1 | 0.6 h

tested on: Rattus norvegicus; test: Time from onset of action until significant (i.e., >= 30%) inhibition of pressor response no longer observed (3 mg/kg intravenous route); assay type: functional; outline: as §2

SMILES | Duration
CCCCc1nnc(SCc2ccccc2C)n1Cc1ccc(NC(=O)c2ccccc2C(=O)O)cc1 | 0.5 h
CCCCc1nnc(SCc2ccc(C)cc2)n1Cc1ccc(NC(=O)c2ccccc2C(=O)O)cc1 | 0.1 h

tested on: Rattus norvegicus; test: Peak inhibition of A II pressor response in conscious normotensive rats after intravenous administration of 1 mg/kg of drug (2 animals treated); assay type: functional; outline: as §1

SMILES | inhibition in vivo at 1 mg/kg
CCCCc1nnc(SCc2ccc(OC)cc2)n1Cc1ccc(NC(=O)c2ccccc2-c2nn[nH]n2)cc1 | 70%
CCCCc1nnc(SCc2ccccc2-c2nn[nH]n2)n1Cc1ccc(-c2ccccc2-c2nn[nH]n2)cc1 | 62%
